The record followed here is ChEMBL document CHEMBL3822419, “Rational Design of Potent and Selective Inhibitors of an Epoxide Hydrolase Virulence Factor from Pseudomonas aeruginosa” (J Med Chem, 2016).

Usually EC50 stands for the midpoint of the concentration-response curve. The IC50 is the midpoint of a concentration-inhibition curve. One may read the thermodynamic solubility as solubility found after equilibrating the solid with the medium. Broadly, the inhibition is the share of the control response that was lost under treatment.

Data set [1] is described as follows: Agonist activity at thyroid hormone receptor in rat GH3 cells expressing TRE measured after 24 hrs in presence of T3 by luciferase reporter gene assay. In kind it is cell-based. Particulars: GH3, 24 h. In short, it runs like this: (§1)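 GH3.TRE-Luc cells grown in regular growth medium, then seeded into 24-well plates for 24 h. Cells exposed 24 h with or without T3 plus test chemical in DMSO, kept at 0.5% (v/v) in exposure medium. Viability by total protein (BCA assay). Luciferase activity read on lysed cells.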
Background: Reporter assays use an easily measured gene product as a stand-in for the process of interest.

A further data set relates to Liver microsome. As to the kind of experiment: Half life in human liver microsomes measured after 60 mins in presence of NADPH by LC-MS/MS analysis. Format: ADME. Particulars: 1 h.
Data set [2] is described as follows: Inhibition of Pseudomonas aeruginosa recombinant His-tagged CFTR inhibitory factor expressed in expressed in Top10 Escherichia coli cells assessed as formation of 6-methoxy-2-naphthaldehyde preincubated for 5 mins followed by addition of CMNGC as substrate measured for 10 mins in presence of BSA by fluorescent-based assay.
Data set [3] has as its target T1, Bifunctional epoxide hydrolase 2 (Homo sapiens, UniProt P34913).
T1 sequence (P34913 whole entry): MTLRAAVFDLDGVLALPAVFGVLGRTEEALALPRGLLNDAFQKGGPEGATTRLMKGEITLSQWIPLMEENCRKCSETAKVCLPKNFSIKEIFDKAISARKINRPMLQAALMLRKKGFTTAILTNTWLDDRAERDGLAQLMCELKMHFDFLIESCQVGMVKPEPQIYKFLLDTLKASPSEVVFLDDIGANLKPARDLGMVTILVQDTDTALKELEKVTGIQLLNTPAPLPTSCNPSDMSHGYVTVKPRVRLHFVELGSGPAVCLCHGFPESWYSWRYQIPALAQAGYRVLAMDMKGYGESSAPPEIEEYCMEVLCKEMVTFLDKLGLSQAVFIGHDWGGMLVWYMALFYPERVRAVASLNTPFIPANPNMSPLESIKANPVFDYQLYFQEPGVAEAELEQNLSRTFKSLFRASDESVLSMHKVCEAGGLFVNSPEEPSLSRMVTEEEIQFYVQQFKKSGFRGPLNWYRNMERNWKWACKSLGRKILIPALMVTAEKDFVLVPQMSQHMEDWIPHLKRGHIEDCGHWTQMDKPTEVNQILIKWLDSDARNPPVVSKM
Put plainly: Inhibition of recombinant human sEH expressed in insect High Five cells preincubated for 5 mins followed by addition of t-DPPO as substrate measured after 10 mins by liquid scintillation counter method. In kind it is cell-based, BTI-TN-5B1-4.

Data set [4] can be described thus: Protein binding in Balb/c mouse plasma at 1 uM by rapid equilibrium dialysis method. In kind it is ADME, cell-free. The method, boiled down: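 Mouse plasma protein binding measured at 1 µM compound by rapid equilibrium dialysis.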
In general terms: In equilibrium dialysis only unbound substance equilibrates across the membrane.

Data set [5] can be described thus: Equilibrium solubility of the compound in sodium phosphate buffer at pH 7.4 measured after 24 hrs by LC-MS/MS analysis. Format: physicochemical.
The nature of data set [6]: Antagonist activity at thyroid hormone receptor in rat GH3 cells expressing TRE at 10 uM measured after 24 hrs in presence of T3 by luciferase reporter gene assay. In kind it is cell-based. Particulars: GH3, 24 h. The method, boiled down: as §1
The nature of data set [7]: Cytotoxicity against human CFBE cells at 10 uM by Cytotox 96 non-radioactive cytotoxicity assay. In kind it is cell-based.
A further data set concerns GH3. Put plainly: Cytotoxicity against rat GH3 cells expressing TRE and luciferase gene assessed as cell viability. In kind it is cell-based. The method, boiled down:
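GH3.TRE-Luc cells were seeded in 24-well plates for 24 h, then exposed for 24 h to test chemical in DMSO (0.5% v/v final), with or without T3. Viability per well was taken as total protein by BCA assay. Compounds were tested up to 10 µM.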

A further data set deals with T2, Epoxide hydrolase 1 (Homo sapiens, UniProt P07099).
T2 sequence (P07099 whole entry): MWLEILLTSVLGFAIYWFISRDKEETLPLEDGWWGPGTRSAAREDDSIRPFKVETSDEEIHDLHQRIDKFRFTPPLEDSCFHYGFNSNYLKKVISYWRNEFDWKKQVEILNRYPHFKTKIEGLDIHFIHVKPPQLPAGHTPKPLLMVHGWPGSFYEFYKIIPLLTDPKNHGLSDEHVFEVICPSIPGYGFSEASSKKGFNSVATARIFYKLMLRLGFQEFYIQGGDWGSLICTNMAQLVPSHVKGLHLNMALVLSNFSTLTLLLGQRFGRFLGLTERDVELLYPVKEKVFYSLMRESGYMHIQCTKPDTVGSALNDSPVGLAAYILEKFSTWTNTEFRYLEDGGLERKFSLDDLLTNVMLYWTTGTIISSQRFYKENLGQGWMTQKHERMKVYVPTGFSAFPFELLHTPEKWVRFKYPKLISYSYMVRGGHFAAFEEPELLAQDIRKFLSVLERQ
Put plainly: Inhibition of recombinant human mEH expressed in baculovirus expression system assessed as formation of 6-methoxy-2-naphthaldehyde preincubated for 5 mins followed by addition of CMNGC as substrate by fluorescent-based assay.

Data set [8] in a line: Stability in rat GH3 cells expressing TRE and luciferase gene assessed as percentage remaining at 10 uM measured after 24 hrs. Format: ADME, cell-based. Particulars: read-out: Stability. In short, it runs like this: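 Compound at 10 µM initial concentration incubated 24 h with GH3.TRE-Luc cells. Read-out is percentage of compound remaining, given as mean±SD.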
The nature of data set [9]: Stability in human liver microsomes assessed as compound remaining measured after 60 mins in presence of NADPH by LC-MS/MS analysis. Particulars: read-out: Stability. In kind it is ADME. (Liver microsomes are a subcellular fraction often used to study metabolism.)

Converted amounts (≈) assume the structure as drawn.

Consider `CCC(=O)Nc1cc(Cl)c(Oc2ccc(O)c(-c3ccc(C(N)=O)cc3)c2)c(Cl)c1`, for which, in data set [1], the EC50 is above 10 µM. In addition, the t1/2 in the data set on Liver microsome is 15 min. For the same molecule, the figures for the IC50 (in data set [2]; in data set [3]; at Epoxide hydrolase 1) were 0.35 µM, 8.6 µM and 17.2 µM, respectively. The PPB in [4] is on record as above 99%. Further, the thermodynamic solubility at 24 h in data set [5] amounted to 0.17 µM (≈ 0.0757 µg/mL). Also, the inhibition at 10 µM in [6] came out at 66%. Moreover, the Activity result (in data set [7]; in the data set with GH3) was “Non-toxic” in each case. In data set [8], the remaining at 24 h, 10 µM came out at 106%.

In the case of `CCOC(=O)CC(=O)Nc1ccc(Oc2ccc(O)c(C(C)C)c2)c(Cl)c1`, the IC50 in data set [2] was 11.6 µM.

With `CCC(=O)Nc1cc(Cl)c(Oc2ccc(O)c(-c3ccccc3)c2)c(Cl)c1`, the remaining at 1 h in data set [9] was found to be 63%. In data set [2], the IC50 was 1.4 µM.

Consider `CCOC(=O)CC(=O)Nc1cc(Cl)c(Oc2ccc(O)c(Br)c2)c(Cl)c1`, for which the IC50 in [2] was determined as 4.9 µM.

For the molecule `CCOC(=O)CC(=O)Nc1cc(Cl)c(Oc2ccc(O)c(C(F)(F)F)c2)c(Cl)c1`, the IC50 in data set [2] is 3 µM.

Consider `CCC(=O)Nc1cc(Cl)c(Oc2ccc(O)c(-c3ccc(C(=O)O)cc3)c2)c(Cl)c1`, for which the half-maximal inhibitory concentration (IC50) in data set [2] is 10.5 µM.

In the case of `CCC(=O)Nc1cc(Cl)c(Oc2ccc(O)c(-c3ccc(S(N)(=O)=O)cc3)c2)c(Cl)c1`, the IC50 in data set [2] was determined as 2 µM.

Turning to `CCOC(=O)CC(=O)Nc1cc(Cl)c(Oc2ccc(O)c(C(C)C)c2)c(Cl)c1`, in data set [2], the IC50 was 3.8 µM.

As for `C#Cc1cc(Oc2c(Cl)cc(NC(=O)CC(=O)OCC)cc2Cl)ccc1O`, the half-inhibitory concentration (IC50) in [2] turned out to be 2.9 µM.

For `CCOC(=O)CC(=O)Nc1cc(Br)c(Oc2ccc(O)c(C(C)C)c2)c(Br)c1`, the IC50 in [2] was determined as 6.7 µM.

`CCC(=O)Nc1cc(Cl)c(Oc2ccc(O)c(-c3ccc(C#N)cc3)c2)c(Cl)c1`: in data set [2], the half-inhibitory concentration (IC50) came to 11.9 µM.

For the molecule `CCCCCCCCCSC(C)C(N)=O` (configuration not stated), the IC50 at Epoxide hydrolase 1 worked out at 6 µM.

With `CCC(=O)Nc1cc(Cl)c(Oc2ccc(O)c(-c3cccc(C#N)c3)c2)c(Cl)c1`, the half-inhibitory concentration (IC50) in data set [2] came out at 0.58 µM.

Regarding `CCC(=O)Nc1cc(Cl)c(Oc2ccc(O)c(-c3cccc(C(N)=O)c3)c2)c(Cl)c1`, the IC50 in data set [2] turned out to be 0.46 µM.

Take `CCC(=O)Nc1cc(Cl)c(Oc2ccc(O)c(-c3ccc(C(=O)NC)cc3)c2)c(Cl)c1`: the 50% inhibitory concentration (IC50) in data set [2] turned out to be 1.7 µM.

For the molecule `CCOC(=O)CCC(=O)Nc1cc(Br)c(Oc2ccc(O)c(C(C)C)c2)c(Br)c1`, the IC50 in data set [2] was found to be 5.5 µM.

On to `CCOC(=O)CC(=O)Nc1cc(Br)c(Oc2ccc(OC)c(C(C)C)c2)c(Br)c1`, for which the concentration for half-maximal inhibition (IC50) in data set [2] is above 25 µM.

Turning to `CCOC(=O)CC(=O)Nc1cc(Cl)c(Oc2ccc(O)c(I)c2)c(Cl)c1`, the concentration for half-maximal inhibition (IC50) in data set [2] worked out at 3.8 µM.

With `CCOC(=O)CC(=O)Nc1cc(Cl)c(Oc2ccc(O)cc2)c(Cl)c1`, the IC50 in data set [2] is above 50 µM.

In the case of `CCOC(=O)CC(=O)Nc1cc(Br)c(Oc2cccc(C(C)C)c2)c(Br)c1`, in data set [2], the IC50 is above 50 µM.

On to `CCC(=O)Nc1cc(Br)c(Oc2ccc(O)c(C(C)C)c2)c(Br)c1`, for which the IC50 in data set [2] is 7.5 µM.

As to `CCC(=O)Nc1cc(Cl)c(Oc2ccc(O)c(-c3ccc(C(C)=O)cc3)c2)c(Cl)c1`, the EC50 in data set [1] was above 10 µM. For the same molecule, the t1/2 in the data set on Liver microsome came to 5.7 min. The results for the concentration for half-maximal inhibition (IC50) (in [2]; in data set [3]; at Epoxide hydrolase 1) were 0.35 µM, 7.7 µM and 97.8 µM, respectively. This molecule had a PPB in data set [4] above 99%. The solubility (thermodynamic) at 24 h in [5] was below 0.04 µM. Moreover, the inhibition at 10 µM in data set [6] turned out to be 33%. Besides, the remaining at 24 h, 10 µM in data set [8] came out at 74%.

As to `CCOC(=O)CC(=O)Nc1cc(Cl)c(Oc2ccc(O)cc2Br)c(Cl)c1`, the IC50 in data set [2] worked out at 29.3 µM.

Regarding `CC(C)c1cc(Oc2c(Br)cc(N)cc2Br)ccc1O`, the 50% inhibitory concentration (IC50) in [2] was found to be 9.7 µM.

For the molecule `CCC(=O)Nc1cc(Cl)c(Oc2ccc(O)c(-c3ccc(NC(C)=O)cc3)c2)c(Cl)c1`, in data set [2], the IC50 is 15.6 µM.

As for `CCC(=O)Nc1cc(Cl)c(Oc2ccc(O)c(-c3ccc(NC(N)=O)cc3)c2)c(Cl)c1`, in [1], the EC50 was above 10 µM. Besides, the t1/2 in the data set with Liver microsome worked out at 29 min. Besides, the half-inhibitory concentration (IC50) in data set [2] was found to be 0.29 µM; in data set [3], 7.5 µM; on Epoxide hydrolase 1 it was 26.3 µM. In data set [4], this molecule returned a PPB above 99%. The solubility (thermodynamic) at 24 h in data set [5] was found to be 21 µM (≈ 9.67 µg/mL). Further, the inhibition at 10 µM in data set [6] was 28%. The Activity entry (in data set [7]; in the data set on GH3) was “Non-toxic” in each case. The remaining at 24 h, 10 µM in data set [8] amounted to 103%.

On to `CC(=O)Nc1cc(Br)c(Oc2ccc(O)c(C(C)C)c2)c(Br)c1`, for which the IC50 in data set [2] was determined as 8.8 µM.

As to `CC(C)c1cc(Oc2c(Br)cc(NC(=O)CCC(=O)O)cc2Br)ccc1O`, in [2], the IC50 was determined as 3.2 µM.
